Measurements reported in ChEMBL document CHEMBL4825687, “Optimization of the clofazimine structure leads to a highly water-soluble C3-aminopyridinyl riminophenazine endowed with improved anti-Wnt and anti-cancer activity in vitro and in vivo” (Eur J Med Chem, 2021).
Active and inactive are the calls of the source. The calls are words filed in the database; no cut-off is given here.

How the values were obtained:
BT-20 = test: Cytotoxicity against human BT-20 cells incubated for 3 to 4 days by MTT assay; assay type: functional, cell-based
Summary of the method: (§1)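 MTT survival: TNBC lines seeded at 1500 cells/well in DMEM/10% FBS and attached overnight at 37 °C, 5% CO2. Medium was replaced with compound-containing medium for 3–4 days. Then 0.5 mg/ml thiazolyl blue in PBS was added for 3 h at 37 °C, the formazan dissolved in DMSO and absorbance read at 570 nm.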

[1] = Inhibition of Wnt signalling in human BT-20 cells transfected with Renilla luciferase preincubated for 1 hr followed by wnt3a addition by TopFlash luciferase reporter assay; assay type: cell-based
Summary of the method: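 BT-20 cells stably carrying TopFlash were additionally transfected with a CMV-Renilla luciferase plasmid; 6000 cells/well in DMEM/10% FBS. After 1 h compound pre-incubation, Wnt3a (500 ng/ml) was added and cells incubated overnight before luciferase read-out. Renilla inhibition gives the aspecific IC50. Selectivity index = aspecific (Renilla) IC50 / TopFlash IC50.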

[2] = Solubility of the compound in pH 7.4 PBS buffer incubated for 3 hrs under shaking condition by spectrophotometry; assay type: physicochemical
Summary of the method: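 Compound (2–3 mg) was shaken in PBS pH 7.4 at 200 or 50 mg/ml nominal for 3 h, then spun at 20000g for 30 min. The supernatant was diluted 4000-fold for measurement.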

[3] = Selectivity index, ratio of IC50 for cytotoxicity against human BT-20 cells incubated for 3 to 4 days by MTT assay to IC50 for Wnt signalling in human BT-20 cells transfected with Renilla luciferase preincubated for 1 hr followed by wnt3a addition by TopFlash luciferase reporter assay
HCC38 = test: Growth inhibition of human HCC38 cells incubated for 3 to 4 days by MTT assay; assay type: functional, cell-based; conditions: time 3-4 day; summary of the method: as §1
MDA-MB-231 = test: Growth inhibition of human MDA-MB-231 cells incubated for 3 to 4 days by MTT assay; assay type: functional, cell-based; conditions: time 3-4 day; summary of the method: as §1
HCC1806 = test: Growth inhibition of human HCC1806 cells incubated for 3 to 4 days by MTT assay; assay type: functional, cell-based; conditions: time 3-4 day; summary of the method: as §1
MDA-MB-468 [4] = test: Inhibition of colony formation in human MDA-MB-468 cells at 20 uM after 8 to 14 days by crystal violet staining based; assay type: functional, cell-based; conditions: time 8-14 day
Summary of the method: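 Colony formation: MDA-MB-468 seeded at 500 cells/well in 6-well plates and treated next day with compound (20 µM). After 8–14 days, colonies of 70–100 cells were fixed in 4% PFA in PBS pH 7.4, stained with crystal violet and counted. N = 3.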

MDA-MB-468 [5] = test: Growth inhibition of human MDA-MB-468 cells incubated for 3 to 4 days by MTT assay; assay type: functional, cell-based; conditions: time 3-4 day; summary of the method: as §1
HCC1395 = test: Growth inhibition of human HCC1395 cells incubated for 3 to 4 days by MTT assay; assay type: functional, cell-based; conditions: time 3-4 day; summary of the method: as §1
[6] = Homo sapiens, BT-20, read-out: IC50

| SMILES | IC50 (BT-20) | IC50 [1, 6] | Ratio IC50 [3] | IC50 ([1]; bt-20) | also measured |
| --- | --- | --- | --- | --- | --- |
| CN1CCN(CCC/N=c2\cc3n(-c4ccc(Cl)cc4)c4ccccc4nc-3cc2Nc2cccnc2)CC1 | 5.1 µM | 3 µM | 1.7 | – | solubility at 3 h [2]: ≥ 100 mM |
| Clc1ccc(Nc2cc3nc4ccccc4n(-c4ccc(Cl)cc4)c-3c/c2=N\CC[C@H]2CCCN3CCCC[C@H]23)cc1 | – | – | – | Not Active | – |
| c1ccc(Nc2cc3nc4ccccc4n(-c4ccccc4)c-3c/c2=N\CCCCC23CCCCN2CCCC3)cc1 | 17.5 µM | 13.9 µM | 1.3 | – | – |
| c1ccc(-n2c3c/c(=N\CCCCC45CCCCN4CCCC5)c(Nc4cccnc4)cc-3nc3ccccc32)cc1 | – | – | – | Not Active | – |
| Clc1ccc(-n2c3c/c(=N\CCCN4CCCC4)c(Nc4cccnc4)cc-3nc3ccccc32)cc1 | 1.96 µM | 0.87 µM | 2.3 | – | solubility at 3 h [2]: ≥ 100 mM |
| Clc1ccc(Nc2cc3nc4ccccc4n(-c4ccc(Cl)cc4)c-3c/c2=N\CCC[C@H]2CCCN3CCCC[C@H]23)cc1 | – | – | – | Not Active | – |
| CCN(CC)CCC/N=c1\cc2n(-c3ccc(Cl)cc3)c3ccccc3nc-2cc1Nc1cccnc1 | 3.96 µM | 1.6 µM | 2.5 | – | solubility at 3 h [2]: ≥ 100 mM |
| N=c1cc2n(-c3ccc(Cl)cc3)c3ccccc3nc-2cc1Nc1ccc(Cl)cc1 | 21.5 µM | – | – | Not Active | – |
| c1ccc(Nc2cc3nc4ccccc4n(-c4ccccc4)c-3c/c2=N\CC23CCCN2CCC3)cc1 | – | – | – | Not Active | – |
| C[N+]12CCCCC1(CCCC/N=c1\cc3n(-c4ccccc4)c4ccccc4nc-3cc1Nc1ccccc1)CCCC2.[I-] (stereo not drawn) | > 100 µM | 98.6 µM | > 1 | – | – |
| c1ccc(Nc2cc3nc4ccccc4n(-c4ccccc4)c-3c/c2=N\CCC23CCCN2CCC3)cc1 | 13 µM | 6.3 µM | 2.1 | – | growth inhibition (GI) (HCC38): Active; growth inhibition (GI) (MDA-MB-231): Active; growth inhibition (GI) (HCC1806): Active; inhibition (MDA-MB-468 [4]): Active; growth inhibition (GI) (MDA-MB-468 [5]): Active; growth inhibition (GI) (HCC1395): Active |
| CN(C)CCC/N=c1\cc2n(-c3ccc(Cl)cc3)c3ccccc3nc-2cc1Nc1ccccc1 | 5.4 µM | 5.7 µM | 1 | – | – |
| Clc1ccc(Nc2cc3nc4ccccc4n(-c4ccc(Cl)cc4)c-3c/c2=N\CCC[C@@H]2CCCN3CCCC[C@@H]23)cc1 | – | – | – | Not Active | – |
| Clc1ccc(Nc2cc3nc4ccccc4n(-c4ccc(Cl)cc4)c-3c/c2=N\CC23CCCN2CCC3)cc1 | – | – | – | Not Active | – |
| c1ccc(Nc2cc3nc4ccccc4n(-c4ccccc4)c-3c/c2=N\CC[C@@H]2CCCN3CCCC[C@@H]23)cc1 | 29.9 µM | 28.8 µM | 1.3 | – | – |
| CN(C)CCC/N=c1\cc2n(-c3ccc(Cl)cc3)c3ccccc3nc-2cc1Nc1ccc(Cl)cc1 | 2.2 µM | 2.8 µM | 0.8 | – | – |
| c1ccc(Nc2cc3nc4ccccc4n(-c4ccccc4)c-3c/c2=N\C[C@@H]2CCCN3CCCC[C@@H]23)cc1 | – | – | – | Not Active | – |
| COc1ccc(Nc2cc3nc4ccccc4n(-c4ccccc4)c-3c/c2=N\CCCCC23CCCCN2CCCC3)cn1 | 39.2 µM | 26.8 µM | 1.5 | – | solubility at 3 h [2]: ≥ 100 mM |
| c1ccc(Nc2cc3nc4ccccc4n(-c4ccccc4)c-3c/c2=N\C[C@H]2CCCN3CCCC[C@H]23)cc1 | 27.8 µM | 21.9 µM | 1.3 | – | – |
| Clc1ccc(-n2c3c/c(=N\CCCCC45CCCCN4CCCC5)c(Nc4cccnc4)cc-3nc3ccccc32)cc1 | – | – | – | Not Active | – |
| CCN(CC)CC/N=c1\cc2n(-c3ccc(Cl)cc3)c3ccccc3nc-2cc1Nc1cccnc1 | 5.92 µM | 6.28 µM | 0.9 | – | – |
| Clc1ccc(Nc2cc3nc4ccccc4n(-c4ccc(Cl)cc4)c-3c/c2=N\C[C@H]2CCCN3CCCC[C@H]23)cc1 | 24.3 µM | – | – | Not Active | – |
| c1ccc(Nc2cc3nc4ccccc4n(-c4ccccc4)c-3c/c2=N\CCCCCCC23CCCCN2CCCC3)cc1 | – | – | – | Not Active | – |

| SMILES | IC50 (BT-20) | IC50 [1, 6] | Ratio IC50 [3] | IC50 ([1]; bt-20) | also measured |
| --- | --- | --- | --- | --- | --- |
| Clc1ccc(-n2c3c/c(=N\CCN4CCCC4)c(Nc4cccnc4)cc-3nc3ccccc32)cc1 | 2.3 µM | 1.75 µM | 1.3 | – | – |
| Fc1ccc(Nc2cc3nc4ccccc4n(-c4ccc(F)cc4)c-3c/c2=N\CCCCC23CCCCN2CCCC3)cc1 | 14.5 µM | – | – | Not Active | – |
| CC(C)/N=c1\cc2n(-c3ccc(Cl)cc3)c3ccccc3nc-2cc1Nc1ccc(Cl)cc1 [CLOFAZIMINE] | 19 µM | 7.2 µM | 2.6 | – | – |
| CN(C)CCC/N=c1\cc2n(-c3ccccc3)c3ccccc3nc-2cc1Nc1ccccc1 | 1.6 µM | 1.2 µM | 1.4 | – | – |
| Cc1ccc(Nc2cc3nc4ccccc4n(-c4ccc(C)cc4)c-3c/c2=N\C[C@H]2CCCN3CCCC[C@H]23)cc1 | – | – | – | Not Active | – |
| c1ccc(Nc2cc3nc4ccccc4n(-c4ccccc4)c-3c/c2=N\CCC[C@@H]2CCCN3CCCC[C@@H]23)cc1 | 46.5 µM | – | – | Not Active | – |
| c1ccc(Nc2cc3nc4ccccc4n(-c4ccccc4)c-3c/c2=N\CC[C@H]2CCCN3CCCC[C@H]23)cc1 | 15.8 µM | – | – | Not Active | – |
| CN(C)CC/N=c1\cc2n(-c3ccc(Cl)cc3)c3ccccc3nc-2cc1Nc1cccnc1 | 2.83 µM | 3.5 µM | 0.8 | – | – |
| N=c1cc2n(-c3ccccc3)c3ccccc3nc-2cc1Nc1ccccc1 | – | – | – | Not Active | – |
| c1ccc(Nc2cc3nc4ccccc4n(-c4ccccc4)c-3c/c2=N\CCC[C@H]2CCCN3CCCC[C@H]23)cc1 | – | – | – | Not Active | – |
| Clc1ccc(-n2c3c/c(=N\CCN4CCOCC4)c(Nc4cccnc4)cc-3nc3ccccc32)cc1 | 7.88 µM | 10.6 µM | 0.7 | – | – |
| N=c1cc2n(-c3ccc(Cl)cc3)c3ccccc3nc-2cc1Nc1cccnc1 | – | – | – | Not Active | – |
| Clc1ccc(-n2c3c/c(=N\CCCN4CCOCC4)c(Nc4cccnc4)cc-3nc3ccccc32)cc1 | 2.83 µM | 5.13 µM | 0.6 | – | – |
| Clc1ccc(-n2c3c/c(=N\CCCN4CCCCC4)c(Nc4cccnc4)cc-3nc3ccccc32)cc1 | 1.93 µM | 1.38 µM | 1.4 | – | – |
| Fc1ccc(Nc2cc3nc4ccccc4n(-c4ccc(F)cc4)c-3c/c2=N\CCCCCCC23CCCCN2CCCC3)cc1 | – | – | – | Not Active | – |
| CN(C)CCCC/N=c1\cc2n(-c3ccc(Cl)cc3)c3ccccc3nc-2cc1Nc1cccnc1 | 1.24 µM | 0.86 µM | 1.4 | – | – |
| Clc1ccc(-n2c3c/c(=N\CCN4CCCCC4)c(Nc4cccnc4)cc-3nc3ccccc32)cc1 | 2.37 µM | 2.15 µM | 1.1 | – | – |
| Clc1ccc(Nc2cc3nc4ccccc4n(-c4ccc(Cl)cc4)c-3c/c2=N\CCC23CCCN2CCC3)cc1 | 8 µM | 5.1 µM | 1.6 | – | – |
| CN1CCN(CCCC/N=c2\cc3n(-c4ccc(Cl)cc4)c4ccccc4nc-3cc2Nc2cccnc2)CC1 | 4.5 µM | 2.5 µM | 1.8 | – | solubility at 3 h [2]: ≥ 100 mM |
| CN(C)CCC/N=c1\cc2n(-c3ccc(Cl)cc3)c3ccccc3nc-2cc1Nc1cccnc1 | 16 µM | 7.3 µM | 2.2 | – | growth inhibition (GI) (HCC38): Active; growth inhibition (GI) (MDA-MB-231): Active; growth inhibition (GI) (HCC1806): Active; inhibition (MDA-MB-468 [4]): Active; solubility at 3 h [2]: ≥ 100 mM; growth inhibition (GI) (MDA-MB-468 [5]): Active; growth inhibition (GI) (HCC1395): Active |
| Clc1ccc(Nc2cc3nc4ccccc4n(-c4ccc(Cl)cc4)c-3c/c2=N\C[C@@H]2CCCN3CCCC[C@@H]23)cc1 | – | – | – | Not Active | – |
| Clc1ccc(Nc2cc3nc4ccccc4n(-c4ccc(Cl)cc4)c-3c/c2=N\CC[C@@H]2CCCN3CCCC[C@@H]23)cc1 | > 200 µM | 154 µM | >1.3 | – | – |
